Measurements as given in ChEMBL document CHEMBL4814013, “Scaffold repurposing of fendiline: Identification of potent KRAS plasma membrane localization inhibitors” (Eur J Med Chem, 2021).
pIC50: −log10 of the molar value. The source made the active and inactive calls. No cut-off for these calls is given here.

Columns and labels:
MIA PaCa-2 [1] = assay: Antitumor activity against human MIA PaCa-2 cells harboring KRAS mutant xenografted in nu/nu mouse assessed as reduction in tumor growth at 1 to 5 mg/kg, ip administered once daily for 5 days with 2 days break by caliper analysis; format: functional, organism-based; details: dose 1-5 mg/kg, time 5.0 day
In short: (§1)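 Female nu/nu mice given 2 × 10⁶ early-passage MiaPaCa-2 cells subcutaneously in the right flank, randomized 10 per group. Dosing began when tumors reached 100 mm³: 1, 2.5 or 5 mg/kg i.p. daily for 5 days with 2 days off, vehicle DMSO. Caliper readings every 3–4 days, V = 0.52 × length × width². Animals sacrificed when any tumor reached 1500 mm³.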

HEC-1B cell line = assay: Antiproliferative activity against human HEC-1B cells expressing mutant KRAS assessed as reduction in cell growth incubated for 72 hrs by CyQuant proliferation assay; format: functional, cell-based
In short: (§2)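 Cells seeded in 96-well plates; after 24 h fresh growth medium with 0.1% DMSO vehicle or drug added (highest dose 30 µM for cancer lines), grown 72 h at 37 °C, 5% CO2. Live cell number measured by CyQUANT fluorescence. IC50 from three independent experiments. MEFs were isogenic lines carrying oncogenic BRAF or KRAS.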

NCI-H1299 = assay: Antiproliferative activity against human NCI-H1299 cells expressing wild type KRAS assessed as reduction in cell growth incubated for 72 hrs by CyQuant proliferation assay; format: functional, cell-based; details: NCI-H1299, 72 h; in short: as §2
Mus musculus = assay: In vivo inhibition of KRAS signaling in nu/nu mouse xenografted with human MIA PaCa-2 cells harboring KRAS mutation assessed as decrease in ERK phosphorylation in tumor at 1 to 5 mg/kg, ip administered once daily for 5 days with 2 days break by immunohistochemistry; format: functional, organism-based; details: dose 1-5 mg/kg, time 5.0 day
In short: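 Paraffin tumor sections of 4–5 µm were deparaffinized and given heat antigen retrieval in 10 mM sodium citrate. Endogenous peroxidase was quenched and sections blocked in 2.5% normal goat serum. Primary antibody (pERK or cleaved caspase 3) applied overnight at 4 °C, biotinylated secondary 1:250 for 45 min at rt, then ABC reagent 30 min and DAB development. Rabbit IgG served as control.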

MEF = assay: Antiproliferative activity against mouse MEF cells expressing KRAS G12D mutant assessed as reduction in cell growth incubated for 72 hrs by CyQuant proliferation assay; format: functional, cell-based; in short: as §2
HEC-1-A = assay: Antiproliferative activity against human HEC-1-A cells expressing mutant KRAS assessed as reduction in cell growth incubated for 72 hrs by CyQuant proliferation assay; format: functional, cell-based; in short: as §2
BXPC-3 = assay: Antitumor activity against human BXPC-3 cells harboring wild type KRAS xenografted in nu/nu mouse assessed as reduction in tumor growth at 1 mg/kg, ip administered once daily for 5 days with 2 days break by caliper analysis; format: functional, organism-based; details: time 5.0 day
In short: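 BxPC3 xenografts in nu/nu mice dosed i.p. with compound or DMSO vehicle on a schedule of daily for 5 days and 2 days off. Tumor size measured by external caliper every 3–4 days.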

MIA PaCa-2 [2] = assay: Antiproliferative activity against human MIA PaCa-2 cells expressing KRAS mutant assessed as reduction in cell growth incubated for 72 hrs by CyQuant proliferation assay; format: functional, cell-based; details: MIA PaCa-2, 72 h; in short: as §2
MDCK [3] = assay: Reduction in expression of human GFP-tagged ASM transfected in dog MDCK cells at 5 uM incubated for 48 hrs by western blot analysis; format: functional, cell-based; details: Canis lupus familiaris
In short: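 SMPD1-GFP-expressing MDCK cells treated 48 h with 5 µM compound, washed in cold PBS and lysed in Tris pH 7.5 buffer with NaF, EGTA, DTT, vanadate, 1% NP40 and protease inhibitors. 20 µg of protein resolved by SDS-PAGE and immunoblotted. Signals detected by enhanced chemiluminescence and quantified by densitometry.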

NCI-H1975 = assay: Antiproliferative activity against human NCI-H1975 cells expressing wild type KRAS assessed as reduction in cell growth incubated for 72 hrs by CyQuant proliferation assay; format: functional, cell-based; details: NCI-H1975, 72 h; in short: as §2
Caco-2 = assay: Antiproliferative activity against human Caco-2 cells expressing wild type KRAS assessed as reduction in cell growth incubated for 72 hrs by CyQuant proliferation assay; format: functional, cell-based; details: Caco-2, 72 h; in short: as §2
Caenorhabditis elegans = assay: In vivo inhibition of KRAS signaling in Caenorhabditis elegans lin-1 L1 harboring let60 […] mutant assessed as reduction in multi-vulva phenotype measured after 4 to 5 days culturing in buffer containing Escherichia coli OP50 by DIC/Nomarski microscopic analysis; format: functional, organism-based; details: dose 0.1-30 µM, time 4-5 day
In short: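 let-60 (n1046) or lin-1 L1 larvae cultured in M9 buffer with E. coli OP50 plus DMSO vehicle or compound at 0.1, 0.3, 1, 3, 10 or 30 µM. After 4–5 days, adults were scored for multi-vulva by DIC/Nomarski microscopy.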

MDCK [4] = assay: Inhibition of ASM in dog MDCK cells co-expressing recombinant full length mGFP-tagged KRAS G12V mutant and mCherry-CAAX assessed as reduction in plasma membrane localization of KRAS mutant at 1 uM incubated for 48 hrs followed by incubation with recombinant ASM in continued presence of compound for 60 mins by confocal microscopic analysis; format: cell membranes; details: Canis lupus familiaris, time 49.0 hrs
In short: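 MDCK cells stably co-expressing mGFP-KRAS G12V and mCherry-CAAX seeded on glass coverslips and grown 48 h with or without compound. Medium then replaced with fresh medium containing 2 units/mL recombinant ASM, drug continued, for 60 min. Cells mounted in mowiol and imaged by confocal microscopy. Mislocalization scored by Manders coefficient.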

[5] = Antiproliferative activity against human MPANC96 cells expressing KRAS mutant assessed as reduction in cell growth incubated for 72 hrs by CyQuant proliferation assay; format: functional, cell-based; details: MPANC96, 72 h; in short: as §2
SK-CO-1 = assay: Antiproliferative activity against human SK-CO-1 cells expressing mutant KRAS assessed as reduction in cell growth incubated for 72 hrs by CyQuant proliferation assay; format: functional, cell-based; details: SK-CO-1, 72 h; in short: as §2
MIA PaCa-2 [6] = assay: Antitumor activity against human MIA PaCa-2 cells harboring KRAS mutant xenografted in nu/nu mouse assessed as reduction in tumor growth at 2.5 to 5 mg/kg, ip administered once daily for 5 days with 2 days break by caliper analysis; format: functional, organism-based; details: dose 2.5-5 mg/kg, time 5.0 day; in short: as §1

| SMILES | Activity (MIA PaCa-2 [1]) | pIC50 (HEC-1B cell line) | pIC50 (NCI-H1299) | inhibition (Mus musculus) | pIC50 (MEF) | pIC50 (HEC-1-A) | Activity (BXPC-3) | pIC50 (MIA PaCa-2 [2]) | inhibition (MDCK [3]) | pIC50 (NCI-H1975) | pIC50 (Caco-2) | inhibition (Caenorhabditis elegans) | inhibition (MDCK [4]) | pIC50 [5] | pIC50 (SK-CO-1) | Activity (MIA PaCa-2 [6]) |
| --- | --- | --- | --- | --- | --- | --- | --- | --- | --- | --- | --- | --- | --- | --- | --- | --- |
| COc1ccc([C@@H](C)N(CC=C(c2ccccc2)c2ccccc2)CCN2CCCC2)cc1 | Active | 5.52 | 5.10 | Active | 5.41 | 5.64 | inactive | 5.51 | Active | < 4.52 | 5.38 | Dose-Dependent Effect | inactive | 5.42 | 5.52 |  |
| COc1ccc([C@@H](C)N(CC=C(c2ccccc2)c2ccccc2)CCCN2CCN(C)CC2)cc1 |  |  |  | Active | 5.62 |  |  |  | inactive | < 4.52 |  | Dose-Dependent Effect | inactive | 5.38 | 5.46 | Active |
